Assay results taken from ChEMBL document CHEMBL2016458, “Design and optimization of quinazoline derivatives as melanin concentrating hormone receptor 1 (MCHR1) antagonists” (Bioorg Med Chem Lett, 2012).
Converted amounts (≈) assume the structure as drawn.

Assays:
[1] = target: T1, Melanin-concentrating hormone receptor 1 (Homo sapiens, UniProt Q99705); assay: biochemical; type: cell-based, CHO-K1
[2] = target: T1, Melanin-concentrating hormone receptor 1; assay: Antagonist activity at human MCHR1 expressed in CHO-K1 cells assessed as inhibition of MCH peptide mediated response measuring [3H]inositol phosphate production by IP3-SPA-YSI assay; type: functional, cell-based
[3] = Solubility of the compound in 5% DMSO and 95% PBS after overnight incubation using plate shaker; type: physicochemical
How it was run: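 A 10 mM DMSO stock was diluted into PBS to a final 500 µM (5% DMSO). The mix was left to precipitate overnight at RT on a plate shaker, then centrifuged. Supernatant absorbance was read at 260, 280 and 620 nm. Solubility is the absorbance ratio of PBS supernatant to an acetonitrile reference (100 and 500 µM). The 620 nm reading was used to exclude visible contamination.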

[4] = Metabolic stability in mouse liver microsomes assessed as compound remaining at 10 uM after 30 mins by HPLC analysis; type: ADME, Microsome; settings: read-out: Stability
How it was run: (§1)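 Compound at 10 µM was incubated with 1 mg/ml mouse or pooled human liver microsomes in 0.1 M phosphate buffer, pH 7.4. Reaction was started with NADPH and run 30 min at 37 °C. Result is % parent remaining.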

[5] = Metabolic stability in human liver microsomes assessed as compound remaining at 10 uM after 30 mins by HPLC analysis; type: ADME, Microsome; settings: read-out: Stability
How it was run: as §1

[6] = Stability in mouse blood assessed as compound remaining after 30 mins by HPLC analysis; type: ADME, tissue-based; settings: read-out: Stability
hERG (KCNH2) = hERG (KCNH2) (Homo sapiens, UniProt Q12809); assay: Inhibition of human ERG at 1 uM
[7] = target: Voltage-gated inwardly rectifying potassium channel KCNH2 (Homo sapiens, UniProt Q12809)
[8] = 5% DMSO and 95% PBS, read-out: solubility

Sequence of hERG (KCNH2) (Q12809 whole entry): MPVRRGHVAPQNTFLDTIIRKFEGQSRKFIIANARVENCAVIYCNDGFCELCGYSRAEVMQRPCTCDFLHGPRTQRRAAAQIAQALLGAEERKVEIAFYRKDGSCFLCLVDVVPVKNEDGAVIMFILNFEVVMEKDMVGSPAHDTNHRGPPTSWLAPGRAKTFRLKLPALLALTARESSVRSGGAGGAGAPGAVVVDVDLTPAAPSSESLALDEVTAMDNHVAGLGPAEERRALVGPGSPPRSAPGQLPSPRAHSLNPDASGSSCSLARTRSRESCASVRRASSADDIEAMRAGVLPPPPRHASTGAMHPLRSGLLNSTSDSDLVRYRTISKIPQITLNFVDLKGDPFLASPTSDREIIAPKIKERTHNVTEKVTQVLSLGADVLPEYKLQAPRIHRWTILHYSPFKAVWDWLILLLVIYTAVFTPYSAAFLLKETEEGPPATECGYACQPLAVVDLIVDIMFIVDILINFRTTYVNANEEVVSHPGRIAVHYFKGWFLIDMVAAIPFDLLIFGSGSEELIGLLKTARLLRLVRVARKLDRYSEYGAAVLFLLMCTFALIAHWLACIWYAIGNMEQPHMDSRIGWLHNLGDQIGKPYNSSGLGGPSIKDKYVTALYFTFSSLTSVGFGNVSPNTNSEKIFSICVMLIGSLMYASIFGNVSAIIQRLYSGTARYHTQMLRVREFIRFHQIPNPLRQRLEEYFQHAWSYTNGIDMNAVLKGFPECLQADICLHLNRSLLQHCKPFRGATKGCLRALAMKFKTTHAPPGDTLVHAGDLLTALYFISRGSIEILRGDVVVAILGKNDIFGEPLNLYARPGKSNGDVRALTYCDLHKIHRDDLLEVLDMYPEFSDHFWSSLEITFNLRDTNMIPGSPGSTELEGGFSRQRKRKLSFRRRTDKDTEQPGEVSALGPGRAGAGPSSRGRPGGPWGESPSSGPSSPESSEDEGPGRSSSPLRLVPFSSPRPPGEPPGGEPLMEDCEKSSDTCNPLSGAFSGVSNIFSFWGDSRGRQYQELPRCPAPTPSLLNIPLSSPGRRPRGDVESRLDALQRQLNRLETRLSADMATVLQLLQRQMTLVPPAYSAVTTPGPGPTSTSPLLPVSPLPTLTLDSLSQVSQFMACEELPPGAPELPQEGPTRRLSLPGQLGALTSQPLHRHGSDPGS
T1 sequence (Q99705 whole entry): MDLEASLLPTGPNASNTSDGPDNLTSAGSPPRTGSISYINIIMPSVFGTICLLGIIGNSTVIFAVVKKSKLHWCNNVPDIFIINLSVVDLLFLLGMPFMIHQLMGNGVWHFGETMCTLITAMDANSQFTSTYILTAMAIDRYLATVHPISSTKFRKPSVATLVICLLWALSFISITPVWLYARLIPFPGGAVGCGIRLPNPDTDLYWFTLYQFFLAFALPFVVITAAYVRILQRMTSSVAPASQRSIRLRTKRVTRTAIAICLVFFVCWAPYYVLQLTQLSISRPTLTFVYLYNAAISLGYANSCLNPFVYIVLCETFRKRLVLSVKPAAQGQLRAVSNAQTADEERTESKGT
Sequence of Voltage-gated inwardly rectifying potassium channel KCNH2 (Q12809 whole entry): as the sequence (Q12809 whole entry) above

| SMILES | IC50 [1] | IC50 [2] | also measured |
| --- | --- | --- | --- |
| Cc1nc(N2CCN(C3CCOCC3)CC2)nc2ccc(NC(=O)COc3ccc(Cl)cc3)cc12 | 45 nM | 115 nM | solubility [3, 8]: 15 µM (≈ 7.44 µg/mL); remaining at 0.5 h, 10 µM [4]: 1%; remaining at 0.5 h, 10 µM [5]: 39% |
| Cc1nc(N2CCN(C(=O)CC(C)C)CC2)nc2ccc(NC(=O)COc3ccc(Cl)cc3)cc12 | 141 nM | 160 nM | – |
| Cc1nc(N2CCN(C3CCOCC3)CC2)nc2ccc(NC(=O)COc3ccc(OC(F)(F)F)cc3)cc12 | 7 nM | 31 nM | – |
| Cc1nc(N2CCN(C(=O)C3CCC3)CC2)nc2ccc(NC(=O)COc3ccc(OC(F)(F)F)cc3)cc12 | 84 nM | 45 nM | solubility [3, 8]: 4 µM (≈ 2.17 µg/mL); remaining at 0.5 h, 10 µM [4]: 69%; remaining at 0.5 h, 10 µM [5]: 52%; remaining at 0.5 h [6]: 45% |
| Cc1nc(N2CCC(N3CCCC3)CC2)nc2ccc(NC(=O)C(C)(C)Oc3ccc(Cl)cc3)cc12 | > 10000 nM | > 10000 nM | – |
| Cc1nc(N2CCC(C(=O)NC3CC3)CC2)nc2ccc(NC(=O)COc3ccc(OC(F)(F)F)cc3)cc12 | 9 nM | 3 nM | – |
| Cc1nc(N2CCC(O)(c3ccc(F)cc3)CC2)nc2ccc(NC(=O)COc3ccc(OC(F)(F)F)cc3)cc12 | 150 nM | 55 nM | – |
| Cc1nc(N2CCC(O)(C3CCCCC3)CC2)nc2ccc(NC(=O)COc3ccc(OC(F)(F)F)cc3)cc12 | 327 nM | 156 nM | – |
| Cc1nc(N2CCN(C(=O)C3CC3)CC2)nc2ccc(NC(=O)COc3ccc(OC(F)(F)F)cc3)cc12 | 49 nM | 30 nM | solubility [3, 8]: 8 µM (≈ 4.24 µg/mL); remaining at 0.5 h, 10 µM [4]: 43%; remaining at 0.5 h, 10 µM [5]: 59% |
| Cc1nc(N2CCC(N)CC2)nc2ccc(NC(=O)COc3ccc(OC(F)(F)F)cc3)cc12 | 22 nM | 80 nM | – |
| Cc1nc(N2CCC(C(=O)NC(C)C)CC2)nc2ccc(NC(=O)COc3ccc(Cl)cc3)cc12 | 15 nM | 25 nM | solubility [3, 8]: 132 µM (≈ 65.5 µg/mL); remaining at 0.5 h, 10 µM [4]: 11%; remaining at 0.5 h, 10 µM [5]: 70%; remaining at 0.5 h [6]: 49% |
| Cc1nc(N2CCN(C)CC2)nc2ccc(NC(=O)COc3ccc(Cl)cc3)cc12 | 220 nM | 3800 nM | – |
| Cc1nc(N2CCN(CC(C)(C)C)CC2)nc2ccc(NC(=O)COc3ccc(Cl)cc3)cc12 | 782 nM | 246 nM | – |
| Cc1nc(N2CCC(O)(c3ccc(F)cn3)CC2)nc2ccc(NC(=O)COc3ccc(OC(F)(F)F)cc3)cc12 | 213 nM | 59 nM | – |
| Cc1nc(N2CCC(N3CCCC3)CC2)nc2ccc(NC(=O)COc3ccc(Cl)cc3)cc12 | 20 nM | 81 nM | IC50 [7]: 450 nM |
| Cc1nc(N2CCC(O)(c3ccccc3)CC2)nc2ccc(NC(=O)COc3ccc(OC(F)(F)F)cc3)cc12 | 354 nM | 67 nM | – |
| Cc1nc(N2CCC(C(=O)N(C)C)CC2)nc2ccc(NC(=O)COc3ccc(OC(F)(F)F)cc3)cc12 | 47 nM | 18 nM | – |

| SMILES | IC50 [1] | IC50 [2] | also measured |
| --- | --- | --- | --- |
| Cc1nc(N2CCC(N3CCCC3=O)CC2)nc2ccc(NC(=O)COc3ccc(OC(F)(F)F)cc3)cc12 | 19 nM | 4 nM | IC50 [7]: 3700 nM |
| Cc1nc(N2CCC(C(=O)NC(C)C)CC2)nc2ccc(NC(=O)COc3ccc(OC(F)(F)F)cc3)cc12 | 17 nM | 9 nM | – |
| Cc1nc(N2CCN(C(=O)c3ccccc3)CC2)nc2ccc(NC(=O)COc3ccc(Cl)cc3)cc12 | 7300 nM | > 10000 nM | – |
| COC1CCN(c2nc(C)c3cc(NC(=O)COc4ccc(Cl)cc4)ccc3n2)CC1 | 213 nM | 181 nM | – |
| Cc1nc(N2CCN(C(=O)C3CC3)CC2)nc2ccc(NC(=O)COc3ccc(Cl)cc3)cc12 | 251 nM | 146 nM | – |
| Cc1nc(N2CCC(O)(c3cccc(F)c3)CC2)nc2ccc(NC(=O)COc3ccc(OC(F)(F)F)cc3)cc12 | 635 nM | 100 nM | – |
| Cc1nc(N2CCC(O)(C3CC3)CC2)nc2ccc(NC(=O)COc3ccc(OC(F)(F)F)cc3)cc12 | 101 nM | 33 nM | – |
| Cc1nc(N2CCN(C(=O)C(C)C)CC2)nc2ccc(NC(=O)COc3ccc(OC(F)(F)F)cc3)cc12 | 36 nM | 33 nM | – |
| Cc1nc(N2CCN(C(=O)C3CCCCC3)CC2)nc2ccc(NC(=O)COc3ccc(Cl)cc3)cc12 | 116 nM | 1040 nM | – |
| Cc1nc(N2CCC(NC(=O)NC(C)C)CC2)nc2ccc(NC(=O)COc3ccc(Cl)cc3)cc12 | 7 nM | 4 nM | solubility ([3]; buffer): Insoluble |
| Cc1nc(N2CCC(C(=O)C3CC3)CC2)nc2ccc(NC(=O)COc3ccc(OC(F)(F)F)cc3)cc12 | 10 nM | 14 nM | inhibition at 1 µM (hERG (KCNH2)): 32% |
| Cc1nc(N2CCN(C(=O)C3CCCC3)CC2)nc2ccc(NC(=O)COc3ccc(Cl)cc3)cc12 | 305 nM | 350 nM | – |
| Cc1nc(N2CCC(N3CCCC3)CC2)nc2ccc(NC(=O)C(C)Oc3ccc(Cl)cc3)cc12 (stereo unspecified) | 258 nM | 401 nM | solubility [3, 8]: 272 µM (≈ 134 µg/mL); remaining at 0.5 h, 10 µM [4]: 34%; remaining at 0.5 h [6]: 67%; inhibition at 1 µM (hERG (KCNH2)): 76% |
| Cc1nc(N2CCC(O)CC2)nc2ccc(NC(=O)COc3ccc(Cl)cc3)cc12 | 150 nM | 163 nM | – |
| Cc1nc(N2CCN(C3CCCC3)CC2)nc2ccc(NC(=O)COc3ccc(Cl)cc3)cc12 | 96 nM | 150 nM | – |
| Cc1nc(N2CCC(N3CCCC3)CC2)nc2ccc(NC(=O)COc3ccc(OC(F)(F)F)cc3)cc12 | 31 nM | 120 nM | – |

The next lines start with results.

| IC50 [1] | IC50 [2] | SMILES | also measured |
| --- | --- | --- | --- |
| 150 nM | 610 nM | Cc1nc(N2CCC(N)CC2)nc2ccc(NC(=O)COc3ccc(Cl)cc3)cc12 | – |
| 237 nM | 827 nM | Cc1nc(N2CCC(C)(O)CC2)nc2ccc(NC(=O)COc3ccc(Cl)cc3)cc12 | – |
| 215 nM | 295 nM | COCC(=O)N1CCN(c2nc(C)c3cc(NC(=O)COc4ccc(Cl)cc4)ccc3n2)CC1 | – |
| 208 nM | 384 nM | CCC1(O)CCN(c2nc(C)c3cc(NC(=O)COc4ccc(Cl)cc4)ccc3n2)CC1 | – |
| 325 nM | 158 nM | Cc1nc(N2CCN(C(=O)C3CCC3)CC2)nc2ccc(NC(=O)COc3ccc(Cl)cc3)cc12 | – |
| 79 nM | 27 nM | Cc1nc(N2CCC(O)(C3CCC3)CC2)nc2ccc(NC(=O)COc3ccc(OC(F)(F)F)cc3)cc12 | inhibition at 1 µM (hERG (KCNH2)): 31% |
| 690 nM | – | CCN1CCN(c2nc(C)c3cc(NC(=O)COc4ccc(Cl)cc4)ccc3n2)CC1 | – |
| > 10000 nM | > 10000 nM | Cc1nc(N2CCN(S(C)(=O)=O)CC2)nc2ccc(NC(=O)COc3ccc(Cl)cc3)cc12 | – |
| 180 nM | 305 nM | Cc1nc(N2CCCCC2)nc2ccc(NC(=O)COc3ccc(Cl)cc3)cc12 | – |
| 116 nM | 59 nM | CCC1(O)CCN(c2nc(C)c3cc(NC(=O)COc4ccc(OC(F)(F)F)cc4)ccc3n2)CC1 | – |
| > 10000 nM | > 10000 nM | Cc1nc(N2CCC(O)CC2)nc2ccc(NC(=O)C(C)(C)Oc3ccc(Cl)cc3)cc12 | – |
| 23 nM | 32 nM | Cc1nc(N2CCC(C(N)=O)CC2)nc2ccc(NC(=O)COc3ccc(OC(F)(F)F)cc3)cc12 | – |
| 270 nM | 350 nM | Cc1nc(N2CCN(C3CC3)CC2)nc2ccc(NC(=O)COc3ccc(Cl)cc3)cc12 | – |
| 225 nM | 91 nM | Cc1nc(N2CCN(C(=O)C(C)C)CC2)nc2ccc(NC(=O)COc3ccc(Cl)cc3)cc12 | – |
| 15 nM | 54 nM | Cc1nc(N2CCC(NC(=O)C(C)C)CC2)nc2ccc(NC(=O)COc3ccc(Cl)cc3)cc12 | solubility [3, 8]: 205 µM (≈ 102 µg/mL); remaining at 0.5 h, 10 µM [4]: 9%; remaining at 0.5 h, 10 µM [5]: 23% |
